# Rpn11 block: Rpn11 (PSMD14) deubiquitinase inhibitors, primary screen, biochemical, fluorescence polarization, uHTS; 26S proteasome non-ATPase regulatory subunit 14 (Homo sapiens), O00487; human 26S proteasome, Ub4-pepOG fluorescence polarization; 20S core pre-blocked with epoxomicin; inhibition, % at 20 µM; hit rate 0.59% among 360,000; AID 588493, 2011;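 active = inhibition at 20 µM, scaled to each plate's controls, above about 33%, limit read from the data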
# Target sequence (O00487 whole entry, looked up): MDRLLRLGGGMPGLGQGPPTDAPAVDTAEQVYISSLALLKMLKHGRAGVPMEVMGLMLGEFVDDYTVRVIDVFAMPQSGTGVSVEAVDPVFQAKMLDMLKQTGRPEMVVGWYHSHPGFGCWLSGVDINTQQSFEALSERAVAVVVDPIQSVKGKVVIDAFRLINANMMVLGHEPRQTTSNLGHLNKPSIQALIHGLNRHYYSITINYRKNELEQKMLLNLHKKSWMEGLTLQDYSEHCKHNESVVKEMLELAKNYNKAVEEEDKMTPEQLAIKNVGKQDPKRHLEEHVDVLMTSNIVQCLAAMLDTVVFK
# Rin1 Abl inh: inhibitors of Rin1-Abl protein binding, primary screen, biochemical, TR-FRET; Tyrosine-protein kinase ABL1 (Homo sapiens) + Ras and Rab interactor 1 (Homo sapiens), …; inhibition, % at 7.35 µM; hit rate 0.4% among 360,000; AID 588664, 2011; in the data active = inhibition above about 5%, passing the limit was not always enough
# XiGFP reactiv: activators of inactive X chromosome reactivation, primary screen, imaging, XiGFP fibroblasts, GFP high-content imaging, set 2. hit rate 0.055% among 360,000. XiGFP mouse fibroblasts, % GFP-positive cells imaging, 3 d; cells co-treated with 5-aza-dC sensitizer; scaled so ellipticine positive control = 100%. activation, % at 7.58 µM;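 active = mean normalized replicate activation at least 10% and every replicate at or above 10%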;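 also: 0% = median of on-plate neutral control wells and 100% = ellipticine 6 µM median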
#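 Material: XiGFP fibroblasts, SV40-immortalized. Buffer or medium: DMEM plus 5-aza-dC sensitizer. Compound: single concentration per compound, delivered by pin transfer. Times: 3 days compound exposure. Controls: ellipticine 6 µM.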
# NadD block: inhibitors of S. aureus NadD, primary screen, biochemical, colorimetric, uHTS. purified NadD enzyme, colorimetric absorbance read-out. inhibition, % at 20 µM. hit rate 0.78% among 360,000. AID 602399, 2012. Nicotinate-nucleotide adenylyltransferase NadD (Staphylococcus aureus N315); in the data active = inhibition above about 26%
# ABHD5 PLIN5 PPI: ABHD5-PLIN5 interaction inhibitors, primary screen, cell lysate, split luciferase complementation, luminescence | Perilipin-5 (Homo sapiens) + 1-acylglycerol-3-phosphate O-acyltransferase ABHD5 (Homo … | Split G. princeps luciferase complementation, 4 h | inhibition, % at 4 µM | hit rate 0.78% among 360,000 | AID 602281, 2012;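 active = inhibition above the mean inhibition across every tested compound plus 3 SD, cut at about 22% in these data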;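 also: 0% = DMSO only wells and the 100% control is not disclosed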
# Rpn11 confirm: Rpn11 (PSMD14) deubiquitinase inhibitors, confirmation, biochemical, fluorescence polarization, single concentration; shares compounds with Rpn11 block; purified human 26S proteasome, Ub4-pepOG fluorescence polarization; proteasome pretreated with epoxomicin; inhibition, % at 20 µM; hit rate 29% among 1,900
# MMP-2 inh: MMP-2 enzyme inhibition, confirmation, counter-screen for RPN11 inhibitor project, biochemical, fluorescence, single concentration | shares compounds with Rpn11 block | recombinant MMP-2, FRET peptide cleavage fluorescence | inhibition, % at 20 µM | hit rate 4% among 1,900;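 also: human MMP-2 activated beforehand with APMA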
# Thrombin inh: bovine thrombin protease inhibition, confirmation, counter-screen for Rpn11 inhibitor project, biochemical, fluorescence polarization, single concentration. shares compounds with Rpn11 block. bovine thrombin cleavage of Ub4-pepOG. inhibition, % at 20 µM. hit rate 13% among 1,900. AID 602333, 2012;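 active = mean inhibition at least 40% at 20 µM, or signal 3 deviations below plate average, so some actives read negative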;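 also: plate controls were thrombin with DMSO for no effect and buffer wells lacking thrombin for full effect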
# The depositor's hits bear a star; x = no result given. A selection: hits, their analogues and other compounds. The true share with any hit is near 1.9%. Rule as the data show it, unless noted: active = inhibition above about 40%; inactive = the rest.
SMILES,Rpn11 block,Rin1 Abl inh,XiGFP reactiv,NadD block,ABHD5 PLIN5 PPI,Rpn11 confirm,MMP-2 inh,Thrombin inh
CO[C@H]1CN(C)C(=O)c2ccc(NC(=O)Cc3ccccc3)cc2OC[C@H](C)NC[C@@H]1C,x,x,0.3,x,x,x,x,x
COc1ccc2c3c([nH]c2c1)[C@@H](CO)N(Cc1ccccc1)CC31CN(CC2CC2)C1,x,x,0.5,x,x,x,x,x
COc1cccc2cc(C(=O)Nc3ccc(F)cc3)c(=Nc3ccc(C(=O)O)cc3)oc12,127.5*,2.1,0.1,6.4,-0.8,117.0*,-3.7,-17.3
C[C@@H]1CN([C@H](C)CO)C(=O)c2c(c3ccccc3n2C)-c2ccccc2CO[C@@H]1CN(C)Cc1ccccc1,x,x,0.0,x,x,x,x,x
O=C(O)CSc1cc(C(=O)c2cc(F)ccc2O)cn2c(=O)c3c(-c4ccccc4)csc3nc12,38.6*,-1.8,-0.3,19.3,-0.1,15.1,44.0*,22.0
COc1cccc(C(=O)Nc2nnc(-c3ccc(Cl)cc3)o2)c1,-4.6,0.7,0.4,8.9,-2.5,x,x,x
COCC(=O)Nc1ccc2c(c1)[C@H]1C[C@H](CC(=O)NCCN3CCCCC3)O[C@H](CO)[C@H]1O2,x,x,0.2,x,x,x,x,x
Cc1ccc(NC(=O)CSc2ncnc3ccccc23)cc1S(=O)(=O)N1CCCCCC1,42.7*,-3.2,0.1,1.8,0.0,21.7,50.0*,-13.5
COc1cc(/C=C2\SC(=S)N(NC(=O)c3ccncc3)C2=O)ccc1O,102.6*,-4.1,-0.1,-2.4,3.5,72.6*,29.4,65.1*
C[C@H](CO)N1C[C@H](C)[C@H](CN(C)C(=O)NC2CCCCC2)Oc2c(NC(=O)CCCCCC(=O)Nc3ccccc3N)cccc2C1=O,x,x,0.0,x,x,x,x,x
Cc1ccc(S(=O)(=O)Nc2cc(Cl)c(O)c3ncccc23)cc1,72.0*,-2.3,1.7,7.9,-3.9,76.2*,51.8*,9.4
COc1ccc(N2CCN(C(=O)c3ccc4c(c3)NC(=O)C(CSCc3ccccc3F)N4)CC2)cc1 (stereo not drawn),46.7*,-1.2,-0.1,56.4*,-2.5,30.8,29.7,21.8
C[C@@H]1CCCCO[C@H](CN(C)C(=O)Nc2ccc(F)cc2)[C@@H](C)CN([C@@H](C)CO)C(=O)c2cc(NC(=O)NC3CCCCC3)ccc2O1,x,x,-0.1,x,x,x,x,x
CC(=O)Oc1ccc(C#C/C=C2\c3ccccc3C(=O)N2c2ccccc2)cc1,72.3*,1.9,x,11.3,8.3,51.4*,-1.2,-87.0
N#C[C@@H]1[C@@H](c2ccccc2C2=CCCCC2)[C@H](CO)N1C(=O)C1CCOCC1,x,x,0.0,x,x,x,x,x
C#CCOCCOCCOCCNc1nc(N2CCN(C(=O)CCCCCCCCCCNC(=O)[C@H](CCCCN)n3cc(C[C@@H](C)CC)nn3)CC2)nc(N2CCN(C(=O)CCCCCCCCCCNC(=O)[C@H](CCCCN)n3cc(C[C@@H](C)CC)nn3)CC2)n1,87.4*,9.4,x,47.9*,58.1*,44.6*,-56.3,29.0
O=C(CC1CC1)N1CC(=O)N2[C@@H](CO)[C@H](c3ccc(C#Cc4ccccc4)cc3)[C@@H]2C1,x,x,-0.1,x,x,x,x,x
CC(=O)N(C)C[C@@H]1Oc2c(NC(=O)NC(C)C)cccc2C(=O)N(C)C[C@H]1C,x,x,0.1,x,x,x,x,x
CCc1cccc(NC(=O)Cn2c(=O)oc3cc(S(=O)(=O)N4CCOCC4)ccc32)c1,-2.2,6.2,0.4,-2.1,-0.7,x,x,x
COc1cc(/C=C2/SC(=S)N(c3c(C)n(C)n(-c4ccccc4)c3=O)C2=O)ccc1O,99.7*,-3.9,-0.1,9.5,-3.6,62.5*,-10.1,42.9*
CCNC(=S)NNC(=O)c1cc(-c2ccc(OCC)cc2)nc2ccccc12,24.3,3.0,x,2.2,-5.6,x,x,x
CCc1ccc2[nH]c(=O)c(C(c3nnnn3CC3CCCO3)N3CCN4CCCC4C3)cc2c1 (stereo not drawn),51.2*,-6.2,x,-2.4,2.8,18.2,10.9,5.5
CN(C)C(=O)c1cccc(-c2ccc([C@@H]3[C@H](CO)N4C(=O)CN(C(=O)C5CCCC5)C[C@@H]34)cc2)c1,x,x,0.0,x,x,x,x,x
CN(C)CC(=O)N1CC2(C1)[C@@H](c1ccccc1)[C@@H](CO)N2C(=O)C1CC1,x,x,0.1,x,x,x,x,x
CCOC(=O)/C(C#N)=C/c1ccc(OCC(=O)Nc2ccc(C)c(C)c2)c(OC)c1,-2.9,0.3,-0.1,-1.3,3.8,x,x,x
SMILES,Rpn11 block,Rin1 Abl inh,XiGFP reactiv,NadD block,ABHD5 PLIN5 PPI,Rpn11 confirm,MMP-2 inh,Thrombin inh
Nc1ccc(/C=C/C(=O)c2ccco2)cc1,90.1*,-13.3,-0.1,3.4,11.3,76.7*,-30.8,66.7*
CC(C)NC(=O)N1CC2(C1)[C@@H](c1ccccc1)[C@@H](CO)N2C(=O)C1CCC1,x,x,0.1,x,x,x,x,x
C=CCn1c(NS(=O)(=O)c2ccccc2)c(S(=O)(=O)c2ccc(C)cc2)c2nc3ccccc3nc21,1.3,0.8,0.0,-1.5,-8.9,x,x,x
Cc1cccc(S(=O)(=O)N2C[C@@H](O)COC[C@@H]3O[C@H](CC(=O)NCc4ccc5c(c4)OCO5)CC[C@H]32)c1,x,x,0.1,x,x,x,x,x
Cc1ccc(Cn2c(=N)c(S(=O)(=O)c3ccc(Br)cc3)cc3c(=O)n4ccccc4nc32)cc1,-18.7,3.2,x,22.8,-4.6,x,x,x
CSc1ncc(Cl)c(C(=O)Nc2cccc(C)c2)n1,-7.4,-1.7,0.3,-4.4,0.7,x,x,x
CSc1nc2nccc(-c3ccc(Cl)cc3)n2n1,82.7*,-0.9,x,0.1,2.9,36.1,65.6*,-9.7
CN(CC(=O)Nc1ccc(F)cc1)C(=O)CCc1nc2sc3c(c2c(=O)[nH]1)CCCC3,48.1*,-1.9,0.0,2.9,-5.0,37.7,-31.3,19.0
CC(C)(C)OC(=O)n1cccc1/C=C1\c2ccccc2C(=O)N1c1ccccc1,41.3*,-2.5,x,22.1,7.7,33.8,21.2,7.2
COc1nc(Nc2cccc(F)c2)nc(OC)n1,1.5,2.6,0.0,-1.7,-0.1,x,x,x
CN(CC(=O)Nc1ccc(Cl)cc1)C(=O)CCc1nc2sc3c(c2c(=O)[nH]1)CCCC3,51.8*,-2.3,0.0,9.2,5.3,72.3*,-30.9,25.7
COc1cc2ccc(C(C)=NNC(N)=S)cc2cc1OC,83.3*,-1.9,-0.1,0.0,-9.6,-9.9,2.8,-13.0
COc1cccc(C(=O)NNC(=O)c2ccc(NS(=O)(=O)c3cccs3)cc2)c1OC,-1.8,-0.8,-0.1,-0.4,0.1,x,x,x
Cn1c(=O)oc2cc(S(=O)(=O)Nc3cccc4c3CCCC4)ccc21,41.9*,2.8,x,0.0,0.5,37.7,19.9,24.3
COc1cc(/C=C2\SC(=S)N(NS(=O)(=O)c3ccccc3)C2=O)ccc1O,78.3*,-0.8,-0.1,-2.0,-2.0,50.2*,38.9,52.2*
Nc1ccc2c(c1)C(=NO)c1cc([N+](=O)[O-])ccc1-2,44.0*,-3.6,1.3,3.4,7.0,12.4,-3.0,6.7

# Compound activity: PubChem, several laboratories
